Activity calls are given as the source filed them.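 The calls were made as follows: active = compounds whose fitted half-maximal growth inhibition potency lies within ten times the top tested dose; inconclusive = flat inhibition of 30 to 70 percent, or poor fit; inactive = the rest.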

Usually AC50 stands for the concentration at which the activity in the assay is half-maximal.

The subject of the first experiment is C. albicans CaCi-2 growth without fluconazole, Alamar Blue, 48 h. Nature of the experiment: growth inhibition of C. albicans alone, dose response, counter-screen for antifungal drug resistance project, CaCi-2, no fluconazole, powder samples, set 9 (AID 504499).
Conditions: not given
The method in brief:
(§1)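 system = C. albicans CaCi-2 | amount = inoculum at 0.00015 A600 | medium = RPMI synthetic defined growth medium without fluconazole | schedule = Yeast–compound growth 48 h, 37 °C, then Alamar Blue 2 h | benchmarks = geldanamycin positive control | signal = Alamar Blue fluorescence, 544/590 nm | evaluation = relative yeast growth derived from Alamar Blue fluorescence signal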
(In general: Counterscreens check selectivity or assay interference.)
As for `COC(=O)Cn1c2ccc(F)cc2c2nc3n(c(=O)c21)CCS3`, the AC50 is 19.4 µM.

Test system in the next experiment: not listed separately
The experiment is described as above. As to conditions: C. albicans CaCi-2 (fluconazole-resistant clinical isolate) growth without fluconazole, Alamar Blue, 48 h; at 26 µM (top of the series). The essentials: as §1
On the technique in general: The colour change of resazurin is a common sign of viable cells or microbes.
For the molecule `CC1(O)CN(C(=O)Cn2c3ccccc3c3nc4n(c(=O)c32)CCS4)C1`, the growth change, negative = inhibition was 5.26% (inactive).

For `O=C(Cn1c2ccccc2c2nc3n(c(=O)c21)CCS3)N1CCCCC1`, the growth change, negative = inhibition was -17.6% (inactive).

`COC(=O)Cn1nc(-c2ccccc2)c2cccnc21`: the growth change, negative = inhibition is -7.57% (inactive). For `COC(=O)Cn1nc(-c2cccc(OC)c2)c2ccccc21`, the growth change, negative = inhibition is -28.4% (inactive). Take `O=C(Cn1c2ccccc2c2nc3n(c(=O)c21)CCS3)N1CC=CC1`: the growth change, negative = inhibition was 6.32% (inactive). Same read-out and setting: to `COC(=O)Cn1nc(C(C)(C)C)c2ccccc21` belongs 6.09% (inactive). On the same count and under the same terms, next, `CC1CCN(CCn2c3ccccc3c3nc4n(c(=O)c32)CCS4)CC1`: 2.22% (inactive); `CN1CCN(C(=O)Cn2c3ccccc3c3nc4n(c(=O)c32)CCS4)CC1`: 2.02% (inactive); `O=C(Cn1c2ccc(F)cc2c2nc3n(c(=O)c21)CCS3)N1CCC(F)(F)C1`: -1.64% (inactive). The same measure, in the same setting: to `COC(=O)Cn1nc(-c2cnco2)c2ccccc21` belongs 22% (inactive); to `O=C(O)Cn1c2ccc(F)cc2c2nc3n(c(=O)c21)CCS3`, -15.5% (inactive). Turning to `O=C(Cn1c2ccc(F)cc2c2nc3n(c(=O)c21)CCS3)N1CC=CC1`, the growth change, negative = inhibition is 2.91% (inactive).

Regarding `O=C(O)Cn1c2ccccc2c2nc3n(c(=O)c21)CCS3`, the growth change, negative = inhibition is 31.2% (inactive).

As to `c1ccc(-c2nn(Cc3nnco3)c3ccccc23)cc1`, the growth change, negative = inhibition is 18.3% (inactive). The same measure, in the same setting: to `COC(=O)n1nc(-c2ccccc2)c2ccccc21` belongs -9.34% (inactive); to `O=C(Cn1c2ccc(F)cc2c2nc3n(c(=O)c21)CCS3)N1CCC(F)(F)CC1`, -9.87% (inactive). On the same count and under the same terms, next, `COC(=O)Cn1nc(-c2cccc(F)c2)c2ccccc21`: -24.6% (inactive); `O=C(Cn1c2ccccc2c2nc3n(c(=O)c21)CCS3)N1CCC(F)(F)C1`: 5.06% (inactive); `COC(=O)Cn1nc(C2CCCCC2)c2ccccc21`: -13.2% (inactive). Turning to `COC(=O)Cn1nc(-c2cscn2)c2ccccc21`, the growth change, negative = inhibition was -11.4% (inactive). As for `COC(=O)Cn1nc(C2CC2)c2ccccc21`, the growth change, negative = inhibition is 4% (inactive).

As to `O=C(Cn1c2ccccc2c2nc3n(c(=O)c21)CCS3)N1CCCC1`, the growth change, negative = inhibition is -33.3% (inactive). For the molecule `O=C(Cn1c2ccccc2c2nc3n(c(=O)c21)CCS3)N1CCC(F)(F)CC1`, the growth change, negative = inhibition was 5.44% (inactive).

For `CCc1nn(CC(=O)OC)c2ccccc12`, the growth change, negative = inhibition was -15.4% (inactive).

In the case of `COC(=O)Cn1nc(-c2cccnc2)c2ccccc21`, the growth change, negative = inhibition is 1.88% (inactive). The same measure, in the same setting: next, `COC(=O)Cn1nc(-c2cccc(C)c2)c2ccccc21`: -23.2% (inactive).

These data come from PubChem BioAssay AID504499 (Broad Institute, 2011).
